{
  "source": "ChEMBL document CHEMBL2331117",
  "about": "(J Med Chem, 2013)",
  "key": {"[1]": {"experiment": "Apparent permeability across MDCK cells", "format": "ADME, cell-based, Canis lupus familiaris", "conditions": "dog"}, "[2]": {"experiment": "Cmax in CD rat at 3 mg/kg, iv", "format": "ADME, organism-based", "parameters": "dose 3 mg/kg, route intravenous", "conditions": "in vivo", "method_in_brief": "(§1)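 Single-dose PK: female athymic nude mice (10 mg/kg), female CD rats and male beagle dogs (3 mg/kg), male cynomolgus monkeys (3 mg/kg), given iv and by oral gavage. Solution in EPW (5% ethanol/45% PEG400/water), with 1:2 HCl (m/m) for mouse, rat and dog and 1:1.5 HCl (m/m) for monkey. Plasma levels followed over 24 h.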"}, "[3]": {"experiment": "Cmax in CD rat at 3 mg/kg, po", "format": "ADME, organism-based", "parameters": "dose 3 mg/kg, route oral", "conditions": "in vivo", "method_in_brief": "as §1"}, "Mus musculus [4]": {"test_system": "Mus musculus", "experiment": "In vivo inhibition of mTORC2-mediated phosphorylation of AKT at […] in human PC3 cells xenografted into athymic nude mouse at 100 mg/kg, po after 32 hrs by Western blotting analysis relative to control", "format": "functional", "conditions": "PC-3, 32 h", "method_in_brief": "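Human PC-3 cells were implanted subcutaneously into the hindflank of male nude mice aged 5−8 weeks, at 3 × 10^6 cells (passages 10−14, >95% viability) in ice-cold HBSS. At a tumor size of 200−500 mg, mice got one oral 100 mg/kg dose. Tumors were taken at 1, 4, 8, 16, 24 and 32 h. Lysates (n = 5 per group) were pooled, and phospho-AKT (T308) was read by Western blot, normalized to α-tubulin.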"}, "[5]": {"experiment": "Plasma concentration in athymic mouse plasma xenografted with human PC3 cells at 100 mg/kg, po after 16 hrs", "format": "ADME, organism-based, PC-3", "parameters": "dose 100 mg/kg, route oral"}, "Mus musculus [6]": {"test_system": "Mus musculus", "experiment": "In vivo inhibition of mTORC1-mediated phosphorylation of p70S6K at […] in human PC3 cells xenografted into athymic nude mouse at 100 mg/kg, po after 32 hrs by Western blotting analysis relative to control", "format": "functional", "conditions": "PC-3, 32 h", "method_in_brief": "(§2)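 PC-3 cells grown in DMEM with 20% FBS were implanted subcutaneously at 3 × 10^6 cells in ice-cold HBSS into the hindflank of 5−8 week old male nude mice. At tumor size 200−500 mg, mice received a single oral dose of 100 mg/kg. Plasma and tumors were collected at 1, 4, 8, 16, 24 and 32 h. Tumor lysates from each group (n = 5) were pooled. Phospho-proteins were quantified by Western blot and normalized to α-tubulin.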"}, "[7]": {"experiment": "Oral bioavailability in CD rat at 3 mg/kg", "format": "ADME, organism-based", "conditions": "in vivo", "method_in_brief": "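For single-dose PK, compound was given intravenously and by oral gavage as a solution in EPW (5% ethanol/45% PEG400/water + 1:2 HCl m/m). Doses were 10 mg/kg in female athymic nude mice and 3 mg/kg in female CD rats and male beagle dogs.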"}, "[8]": {"experiment": "Drug uptake in tumor of athymic mouse xenografted with human MCF7 cells at 100 mg/kg, po after 8 hrs", "format": "ADME, organism-based, Neoplasm", "parameters": "dose 100 mg/kg, route oral", "conditions": "read-out: Drug uptake"}, "Mus musculus [9]": {"test_system": "Mus musculus", "experiment": "In vivo inhibition of mTORC1-mediated phosphorylation of 4EBP1 at ([…]) in human PC3 cells xenografted into athymic nude mouse at 100 mg/kg, po after 4 hrs by Western blotting analysis relative to control", "format": "functional", "conditions": "PC-3, 4 h", "method_in_brief": "as §2"}, "Mus musculus [10]": {"test_system": "Mus musculus", "experiment": "In vivo inhibition of mTORC2-mediated phosphorylation of AKT at serine 473 in human MCF7 cells xenografted into athymic nude mouse at 100 mg/kg, po after 8 hrs by Western blotting analysis relative to control", "format": "functional", "conditions": "MCF7, 8 h", "method_in_brief": "(§3)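 MCF-7 cells (DMEM, 10% FBS) were implanted subcutaneously at 5 × 10^6 cells in 50% cold HBSS/50% growth-factor-reduced matrigel into the hindflank of 5−8 week old female nude mice. At tumor size 40−150 mg, mice received a single oral dose of 100 mg/kg. Tumor lysates were pooled per group. Phospho-AKT (S473, T308), p70S6K (T389), S6 (S240/244) and 4E-BP1 (T37/46) were measured by Western blot normalized to α-tubulin.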"}, "[11]": {"experiment": "Tmax in CD rat at 3 mg/kg, po", "format": "ADME, organism-based", "parameters": "dose 3 mg/kg, route oral", "conditions": "in vivo"}, "[12]": {"biological_target": "Receptor-type tyrosine-protein kinase FLT3 (Homo sapiens, UniProt P36888)", "sequence (P36888 whole entry)": "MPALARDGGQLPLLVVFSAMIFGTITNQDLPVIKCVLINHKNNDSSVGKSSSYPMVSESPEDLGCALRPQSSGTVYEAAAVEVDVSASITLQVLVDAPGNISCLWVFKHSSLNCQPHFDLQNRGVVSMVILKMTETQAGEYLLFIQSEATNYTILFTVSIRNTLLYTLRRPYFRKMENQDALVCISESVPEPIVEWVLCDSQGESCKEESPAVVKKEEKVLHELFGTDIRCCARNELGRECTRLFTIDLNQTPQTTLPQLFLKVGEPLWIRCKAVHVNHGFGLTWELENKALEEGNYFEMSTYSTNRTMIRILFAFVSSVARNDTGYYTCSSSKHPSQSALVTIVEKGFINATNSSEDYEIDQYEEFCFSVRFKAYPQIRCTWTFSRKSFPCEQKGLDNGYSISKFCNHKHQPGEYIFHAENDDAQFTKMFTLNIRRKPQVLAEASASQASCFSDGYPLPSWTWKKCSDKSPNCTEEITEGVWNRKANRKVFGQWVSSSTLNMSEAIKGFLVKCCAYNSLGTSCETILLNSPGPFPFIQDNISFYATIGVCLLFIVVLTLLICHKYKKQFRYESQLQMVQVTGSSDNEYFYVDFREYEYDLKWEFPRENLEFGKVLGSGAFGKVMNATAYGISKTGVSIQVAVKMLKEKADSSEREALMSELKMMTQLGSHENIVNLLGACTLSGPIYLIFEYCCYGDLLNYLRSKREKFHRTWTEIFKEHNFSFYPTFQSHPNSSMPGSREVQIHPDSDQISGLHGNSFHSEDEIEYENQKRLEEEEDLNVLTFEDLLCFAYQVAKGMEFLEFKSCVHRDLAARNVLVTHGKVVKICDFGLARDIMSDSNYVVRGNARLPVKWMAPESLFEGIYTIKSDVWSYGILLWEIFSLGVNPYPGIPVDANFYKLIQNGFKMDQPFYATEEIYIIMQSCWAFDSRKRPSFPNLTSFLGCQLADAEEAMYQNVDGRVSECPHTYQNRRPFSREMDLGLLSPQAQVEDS", "experiment": "Inhibition of FLT3 (unknown origin)"}, "Mus musculus [13]": {"test_system": "Mus musculus", "experiment": "In vivo inhibition of mTORC1-mediated phosphorylation of pS6 at (serine 240/244) in human MCF7 cells xenografted into athymic nude mouse at 100 mg/kg, po after 1 hr by Western blotting analysis relative to control", "format": "functional", "conditions": "MCF7, 1 h", "method_in_brief": "as §3"}, "Mus musculus [14]": {"test_system": "Mus musculus", "experiment": "In vivo inhibition of mTORC2-mediated phosphorylation of AKT at serine 473 in human MCF7 cells xenografted into athymic nude mouse at 100 mg/kg, po after 32 hrs by Western blotting analysis relative to control", "format": "functional", "conditions": "MCF7, 32 h", "method_in_brief": "as §3"}, "[15]": {"experiment": "AUC (0 to infinity) in CD rat at 3 mg/kg, iv", "format": "ADME, organism-based", "parameters": "time infinity, dose 3 mg/kg, route intravenous", "conditions": "plasma", "method_in_brief": "as §1"}, "Mus musculus [16]": {"test_system": "Mus musculus", "experiment": "In vivo inhibition of mTORC1-mediated phosphorylation of p70S6K at […] in human MCF7 cells xenografted into athymic nude mouse at 100 mg/kg, po after 32 hrs by Western blotting analysis relative to control", "format": "functional", "conditions": "MCF7, 32 h", "method_in_brief": "as §3"}, "Mus musculus [17]": {"test_system": "Mus musculus", "experiment": "In vivo inhibition of mTORC2-mediated phosphorylation of AKT at serine 473 in human MCF7 cells xenografted into athymic nude mouse at 100 mg/kg, po after 4 hrs by Western blotting analysis relative to control", "format": "functional", "conditions": "MCF7, 4 h", "method_in_brief": "as §3"}, "Mus musculus [18]": {"test_system": "Mus musculus", "experiment": "In vivo inhibition of mTORC2-mediated phosphorylation of AKT at […] in human MCF7 cells xenografted into athymic nude mouse at 100 mg/kg, po after 32 hrs by Western blotting analysis relative to control", "format": "functional", "conditions": "MCF7, 32 h", "method_in_brief": "as §3"}, "[19]": {"biological_target": "Ribosomal protein S6 kinase beta-1 (Homo sapiens, UniProt P23443)", "sequence (P23443 whole entry)": "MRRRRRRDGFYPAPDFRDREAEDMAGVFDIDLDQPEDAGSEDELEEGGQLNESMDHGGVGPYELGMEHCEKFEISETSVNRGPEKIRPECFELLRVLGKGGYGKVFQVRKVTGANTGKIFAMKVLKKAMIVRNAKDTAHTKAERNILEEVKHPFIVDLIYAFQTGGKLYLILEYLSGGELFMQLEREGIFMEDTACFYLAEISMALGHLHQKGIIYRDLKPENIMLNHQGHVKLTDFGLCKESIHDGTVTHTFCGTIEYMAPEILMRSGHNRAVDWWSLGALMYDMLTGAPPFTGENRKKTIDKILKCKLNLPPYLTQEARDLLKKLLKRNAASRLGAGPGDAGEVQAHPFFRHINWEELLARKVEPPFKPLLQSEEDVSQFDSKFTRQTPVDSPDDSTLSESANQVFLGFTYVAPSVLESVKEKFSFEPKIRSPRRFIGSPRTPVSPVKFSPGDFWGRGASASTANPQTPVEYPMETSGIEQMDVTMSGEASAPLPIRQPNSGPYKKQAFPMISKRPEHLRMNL", "experiment": "Inhibition of p70S6K (unknown origin)"}, "[20]": {"experiment": "AUC (0 to infinity) in athymic nude mouse at 10 mg/kg, po", "format": "ADME, organism-based", "parameters": "dose 10 mg/kg, route oral, time infinity", "conditions": "plasma", "method_in_brief": "as §1"}, "Plasma": {"test_system": "Plasma", "experiment": "Plasma concentration in athymic mouse plasma xenografted with human MCF7 cells at 100 mg/kg, po after 24 hrs", "format": "ADME, organism-based", "parameters": "dose 100 mg/kg, route oral", "conditions": "in vivo, BLD = below limit of detection", "method_in_brief": "(§4)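 MCF-7 cells (5 × 10^6, in 50% cold HBSS/50% growth-factor-reduced matrigel) were implanted subcutaneously in the hindflank of 5–8 week old female nude mice. At 40–150 mg tumour size, mice received a single oral dose of 100 mg/kg, and plasma was sampled at the listed times after dosing.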"}, "Mus musculus [21]": {"test_system": "Mus musculus", "experiment": "In vivo inhibition of mTORC2-mediated phosphorylation of AKT at […] in human MCF7 cells xenografted into athymic nude mouse at 100 mg/kg, po after 16 hrs by Western blotting analysis relative to control", "format": "functional", "conditions": "MCF7, 16 h", "method_in_brief": "as §3"}, "[22]": {"experiment": "Drug uptake in tumor of athymic mouse xenografted with human PC3 cells at 100 mg/kg, po after 16hrs", "format": "ADME, organism-based, Neoplasm, PC-3", "parameters": "dose 100 mg/kg, route oral", "conditions": "read-out: Drug uptake", "method_in_brief": "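PC-3 cells (3 × 10⁶, passages 10–14, in ice-cold HBSS) were implanted sc in 5–8 week old male nude mice. Tumors of 200–500 mg received a single oral 100 mg/kg dose. Plasma and tumor were collected at 1, 4, 8, 16, 24 and 32 h and homogenized in buffer. Lysates were pooled per group (n = 5), and phospho-proteins were measured by Western blot normalized to α-tubulin.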"}, "[23]": {"experiment": "Plasma concentration in athymic mouse plasma xenografted with human MCF7 cells at 100 mg/kg, po after 16 hrs", "format": "ADME, organism-based", "parameters": "dose 100 mg/kg, route oral", "method_in_brief": "as §4"}},
  "data": [
    {"smiles": "Cc1c(C(=O)N2CCOc3ccc(-c4ccc(N)nc4)cc3C2)ccc(S(C)(=O)=O)c1F", "values": [
      {"measurement": "Papp", "setting": "[1]", "result": 15.1, "unit": "×10⁻⁶ cm/s"},
      {"measurement": "Cmax", "setting": "[2]", "result": 4.12, "unit": "µM"},
      {"measurement": "Cmax", "setting": "[3]", "result": 0.707, "unit": "µM"},
      {"measurement": "inhibition in vivo at 100 mg/kg", "setting": "Mus musculus [4]", "result": -3, "unit": "%"},
      {"measurement": "concentration at 16 h", "setting": "[5]", "result": 6.17, "unit": "µM"},
      {"measurement": "inhibition in vivo at 100 mg/kg", "setting": "Mus musculus [6]", "result": -12, "unit": "%"},
      {"measurement": "bioavailability", "setting": "[7]", "result": 25.6, "unit": "%"},
      {"measurement": "concentration at 8 h", "setting": "[8]", "result": 16.6, "unit": "µM"},
      {"measurement": "inhibition in vivo at 100 mg/kg", "setting": "Mus musculus [9]", "result": 84, "unit": "%"},
      {"measurement": "inhibition in vivo at 100 mg/kg", "setting": "Mus musculus [10]", "result": 89, "unit": "%"},
      {"measurement": "Tmax", "setting": "[11]", "result": 30, "unit": "min"},
      {"measurement": "IC50", "setting": "[12]", "result": "> 3.5", "unit": "µM"},
      {"measurement": "inhibition in vivo at 100 mg/kg", "setting": "Mus musculus [13]", "result": 96, "unit": "%"},
      {"measurement": "inhibition in vivo at 100 mg/kg", "setting": "Mus musculus [14]", "result": 11, "unit": "%"},
      {"measurement": "AUC(0-inf)", "setting": "[15]", "result": 3.72, "unit": "µM·h"},
      {"measurement": "inhibition in vivo at 100 mg/kg", "setting": "Mus musculus [16]", "result": 2, "unit": "%"},
      {"measurement": "inhibition in vivo at 100 mg/kg", "setting": "Mus musculus [17]", "result": 87, "unit": "%"},
      {"measurement": "inhibition in vivo at 100 mg/kg", "setting": "Mus musculus [18]", "result": 10, "unit": "%"},
      {"measurement": "IC50", "setting": "[19]", "result": "> 3.5", "unit": "µM"},
      {"measurement": "AUC(0-inf)", "setting": "[20]", "result": 2.51, "unit": "µM·h"},
      {"measurement": "Cp", "setting": "Plasma", "result": "BLD"},
      {"measurement": "inhibition in vivo at 100 mg/kg", "setting": "Mus musculus [21]", "result": 43, "unit": "%"},
      {"measurement": "concentration at 16 h", "setting": "[22]", "result": 7.34, "unit": "µM"},
      {"measurement": "concentration at 16 h", "setting": "[23]", "result": 2.08, "unit": "µM"}
    ]}
  ]
}
